# Screening results as filed in PubChem BioAssay.
# PvdQ inh = P. aeruginosa PvdQ acylase inhibition. purified PvdQ acylase, fluorescence plate reader. inhibition, % at 10 µM. 340,000 compounds, 0.063% hits. AID 488965; in the data active = inhibition above about 30%, passing the limit was not always enough;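 note: 0% = vehicle neutral wells and 100% = reference inhibitor wells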
# CAL PDZ FP-1 = blocks peptide binding to the human CAL PDZ domain; 300,000 compounds, 0.92% hits; Q9HD26; inhibition, % at 24.9 µM; AID 602252; purified CAL PDZ, TMR-peptide fluorescence polarization, 1 h;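 active = mean inhibition of at least 30% with at least half of replicates also reaching 30%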;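 note: 0% = DMSO neutral control and 100% = excess unlabeled competitor peptide PRC23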
# CAL PDZ FP-2 = blocks peptide binding to human CAL PDZ domain | 330,000 compounds, 0.02% hits | purified CAL PDZ, TMR-peptide fluorescence polarization, 1 h | AID 504414 | Q9HD26 | inhibition, % at 20 µM;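 active = highest replicate inhibition of at least 40%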;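 note: plate controls were DMSO neutral control wells for no effect and unlabeled competitor peptide control wells for full effect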
#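 Assay system – tagged CAL PDZ protein CerCALP, purified · Timing – 1 h at RT · Compound – single point, 20 µM · Measured by – fluorescence polarization from S- and P-plane intensities, G-factor corrected · Evaluation – inhibition from polarization loss · Probe or stimulus – TMR reporter peptide T*-PRC34 · Buffer or medium – pH 7.4 phosphate-saline buffer, reducing agent, detergent, IgG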
# miR122 inh = inhibitors of miR-122 in Huh7 cells; 340,000 compounds, 0.3% hits; Huh7 miR-122 Renilla luciferase sensor, 48 h; neutral wells = 0, positive control = 100; activation (reporter increase), % at 12.5 µM; AID 602342;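 active = mean replicate activation score at least 90 and every replicate individually at or above 90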;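 note: higher luciferase means less miR-122 activity so hits act as miR-122 inhibitors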
# Numbers without * were called inactive; nt = no result shown; [ ] = remark or other dose. Compounds with a hit are over-represented: about 0.95% of the library has one in this group of screens.
SMILES,PvdQ inh,CAL PDZ FP-1,CAL PDZ FP-2,miR122 inh
O=C(O)CSC(C(=O)Nc1ccc(Br)cc1)c1ccc(Cl)cc1 (stereo not given),-4.1,135.2*,-1.2,nt
O=[N+]([O-])/C(=C\Nc1ccccc1Cl)S(=O)(=O)c1ccccc1,-15.7,-1.2,-0.1,-7.7
COc1cc(S(=O)(=O)NC2CCCCC2)c(C)cc1C,-10.6,nt,0.3,163.1*
COc1ccc(C(=O)NCC(=O)OCC(=O)Nc2sccc2C#N)cc1OC,-12.8,61.5*,0.0,nt
COc1ccc(S(=O)(=O)NCCc2ccccc2)cc1,11.2,-4.3,-1.2,63.3
CC1(C)CN=C(c2ccccc2)NC1,-6.9,-5.0,-0.3,nt
CCOCc1nnc(NC(=O)C2CC(=O)N(CCc3ccc(F)cc3)C2)s1 (stereo not given),-8.2,-4.7,-3.0,nt
CN(CC(=O)Nc1ccccc1Cl)C(=O)CN1C(=O)C2CC=CCC2C1=O (stereo not given),4.8,1.8,-0.6,1.1
CC(C)C(C)(C#N)NC(=O)CSc1nnc(-c2ccncc2)n1Cc1ccccc1 (stereo not given),-11.1,35.1*,-1.3,2.8
O=C(Nc1ccc(Cl)cc1)c1ccc(OCC2CCCO2)cc1 (stereo not given),-11.2,33.7*,0.5,nt
COc1ccc(-c2nc3ccccc3c(=O)n2CCOc2cc(C)ccc2C)cc1,-14.8,-1.8,-2.0,11.3
Cc1cc(C)c(S(=O)(=O)Nc2ccc(C(N)=O)cc2)c(C)c1,-22.2,-2.3,-0.3,11.7
O=C(NCCCn1ccnc1)c1cccc(S(=O)(=O)Nc2ccc(F)cc2)c1,-12.7,-1.5,-2.4,141.8*
Cc1ccc(Oc2ncccc2/C=N/O)cc1,-16.4,9.3,-1.9,-7.3
COC(=O)c1ccc(NC(=O)c2sc3nc(-c4ccccc4)cn3c2C)cc1,-10.7,nt,-0.2,-2.5
CCOc1ccc(Cl)cc1S(=O)(=O)NC1CCCC1,-11.8,-0.3,-1.4,114.1*
COc1ccc(F)cc1S(=O)(=O)NC1CCCCCC1,10.5,1.1,-1.7,104.7*
COc1cccc(NC(=S)N2CCN(S(=O)(=O)c3ccc(F)cc3)CC2)c1,-16.0,-0.1,-2.8,nt
Cn1c(SCC(=O)NNC(=O)c2ccc(Br)cc2)nnc1-c1cccnc1,-6.6,63.0*,-0.3,nt
CC1CN(CCOc2ccc(F)cc2)CC(C)O1 (stereo not given),-7.5,42.1*,-0.3,-0.3
CCOc1ccc(NC(=O)CSc2nnc(CCNC(=O)c3ccc(OC)cc3)n2CC)cc1,-0.4,-1.2,nt,-0.6
C=CCNC(=O)/C(C#N)=C/c1cn(-c2ccccc2)nc1-c1ccc(OC)c([N+](=O)[O-])c1,-6.8,nt,-0.7,147.3*
O=C(NCCCN1CCOCC1)c1ccc2c(c1)N(Cc1cccc(Cl)c1)C(=O)c1ccccc1S2=O (stereo not given),-14.3,37.4*,-0.9,3.1
Cc1ccc2ccccc2c1CSc1nc(N)nc2c1ncn2CC(C)C,11.2,-5.5,-1.3,8.1
C[C@@H]1CCCCO[C@@H](CN(C)Cc2ccc(C(F)(F)F)cc2)[C@@H](C)CN([C@@H](C)CO)C(=O)c2cc(NC(=O)c3ccncc3)ccc2O1,nt,nt,nt,9.8[16.7 µM]
SMILES,PvdQ inh,CAL PDZ FP-1,CAL PDZ FP-2,miR122 inh
COc1ccc(N2CCN(C(CNC(=O)C3CCCCC3)c3cccnc3)CC2)cc1 (stereo not given),-11.9,-2.4,-0.5,3.9
CCc1ccc(/C=C(\Cl)c2nc3cc(Cl)ccc3c(=O)[nH]2)cc1,-6.0,53.5*,-1.2,nt
CCSc1ccccc1C(=O)NCCc1ccccc1,-11.3,45.5*,-0.4,nt
CC(C)CCNC(=O)c1cccc(Cl)c1,39.2*,-2.2,-0.6,3.9
Cc1noc(C)c1NC(=O)Nc1ccc2c(c1)C(=O)N([C@@H](C)CO)C[C@H](C)[C@@H](CN(C)S(=O)(=O)c1cccs1)OCCCC[C@H](C)O2,nt,nt,nt,17.2[16.7 µM]
N#CC(c1ccc(Cl)cc1)c1ncc(C(F)(F)F)cc1Cl (stereo not given),56.9*,-1.4,-1.0,11.7
CNC(=O)c1cc(Nc2nnc(C)c3ccccc23)ccc1OC,-18.2,35.3*,nt,14.9
Cc1cccc(N2CCN(C(=O)c3ccc(NC4=NC5CS(=O)(=O)CC5S4)cc3)CC2C)c1 (stereo not given),-18.2,92.8*,-0.5,-2.9
Cc1ccc(-c2nnc(CSc3nnc(C)s3)o2)cc1,-1.4,-4.0,-1.7,1.1
C[C@H]1CN([C@@H](C)CO)C(=O)c2cccc(NC(=O)Nc3ccccc3)c2O[C@@H]1CN(C)Cc1ccc(C(=O)Nc2ccccc2N)cc1,nt,nt,nt,152.9*[16.7 µM]
O=C(Nc1nccs1)c1ccc2ccccc2n1,-16.2,34.6*,-2.4,0.8
CC1(CNC(=O)C(=O)NCC2(C)CO2)CO1 (stereo not given),-17.4,40.6*,0.9,-10.6
N#CCCN(C(=O)COC(=O)c1ccc(S(=O)(=O)N2CCOCC2)cc1)c1ccccc1,-11.3,nt,-1.3,1.3
C/C(CC(=O)Nc1ccccn1)=N\NC(=O)c1ccc2ccccc2c1,-8.4,-0.1,-2.6,nt
Cc1ccccc1NC(=O)C(=O)NNC(=O)COc1ccc2ccccc2c1,-13.5,38.8*,-1.0,-0.4
CCCC(=O)Nc1nnc(SCC(=O)NC2CC2)s1,-14.1,-1.8,-2.9,4.0
O=C(Nc1cccc([N+](=O)[O-])c1)c1ccc(N2CCCC2=O)cc1,-10.3,68.9*,-0.2,nt
COC(=O)c1ccc(C(=O)OC)c(NC(=O)CN(c2ccc3c(c2)OCO3)S(C)(=O)=O)c1,-10.6,11.1,-1.8,-1.8
N[C@@H](Cc1ccc(O)c(O)c1)C(=O)O,-6.6,3.9,0.8,2.4
Cc1ccc(C(=O)n2nc(-c3ccccc3)nc2NCc2ccco2)cc1,2.2,-1.0,-1.3,-36.9
Cc1csc(SCC(=O)Nc2ccc3[nH]c(=O)[nH]c3c2)n1,-20.1,105.7*,0.3,-3.0
CNC(=O)c1cc2cc(OC)ccc2n1CCN(C)C,-6.4,47.3*,nt,0.0
Cc1ccc(C)c(S(=O)(=O)N=Nc2c(O)[nH]c3ccccc23)c1,-9.3,-2.5,-0.4,nt
O=S(=O)(c1ccc2c(c1)CCCN2)N1CCCC1,-13.0,58.3*,-0.4,0.1
CC(C)NC(=O)N(C)C[C@@H]1OCCCC[C@H](C)Oc2ccc(NS(C)(=O)=O)cc2C(=O)N([C@@H](C)CO)C[C@@H]1C,nt,nt,nt,2.9[16.7 µM]
SMILES,PvdQ inh,CAL PDZ FP-1,CAL PDZ FP-2,miR122 inh
CC1CCC(C(C)C)C(OCC(O)CNC(C)c2ccccc2)C1 (stereo not given),-2.7,4.4,0.5,nt
Cc1ccc(S(=O)(=O)N2CCCCC2)cc1NC(=O)COC(=O)CN1C(=O)NC2(CC(C)CC(C)(C)C2)C1=O (stereo not given),-15.8,-2.3,-0.2,-7.6
CCc1ccc(-c2cc(C)no2)cc1S(=O)(=O)NCc1ccco1,-17.3,-2.2,-1.8,159.3*
COc1n[nH]c(C(=O)NCc2ccccc2)c1[N+](=O)[O-],-9.9,-0.3,-1.2,2.2
CCN(CC)CCN(C)C(=O)c1ccc(OC2CCN(C(=O)C3CC3)CC2)cc1,-0.9,-3.1,0.4,3.4
O=C(NCc1ccncc1)c1cccc(S(=O)(=O)Nc2ccc(F)cc2)c1,7.1,-2.2,-2.6,91.4*
O=[N+]([O-])c1ccc2[nH]c(O)c(N=Nc3ccc(F)cc3)c2c1,-15.1,-9.2,-0.7,-0.4
